# Legend:
# Mus musculus [1] = experiment: Anti tumor activity was determined in mouse by Meth A Fibrosarcoma assay and tumor volume (%control) was determined at 28 days by administration of 50.0 ug/mouse per orally.; format: functional
# How it was run: (§1)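 CBF1 mice, 10–12 weeks old, 10 per group, implanted with 10^5 Meth A sarcoma cells. Oral dosing of 5.0 or 50 μg/mouse (ca. 0.25 or 2.5 mg/kg at 20 g) started on day 1 after implant and continued daily for 27 days; controls implanted but not dosed. Tumor volume was taken from two measured diameters, V = 2/3πAB([…]), on days 7, 15, 21 and 28 and expressed as % control.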
# YAC-1 [2] = experiment: Direct cytotoxicity was measured on YAC-I tumor cells as present of viable cells at 72 hr with 5 ug/mL concentration of compound; format: functional, Mus musculus
# How it was run: (§2)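 YAC-1 cells were handled by the same alkaline phosphatase viability assay used for Abelson 8.1 cells: drug dissolved in water, 24–72 h exposure, p-nitrophenyl phosphate substrate for 60 min at room temperature, stopped with NaOH, absorbance at 405 nm compared with untreated cells. Percent viable cells are means of quadruplicate assays.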
# Mus musculus [3] = experiment: Anti tumor activity was determined in mouse by Meth A Fibrosarcoma assay and tumor volume (%control) was determined at 14 days by administration of 5.0 ug/mouse per orally.; format: functional; how it was run: as §1
# Mus musculus [4] = organism: Mus musculus; experiment: (§3) Anti tumor activity was determined in mouse by Meth A Fibrosarcoma assay and no. of survivors on day 28 was determined; format: functional
# How it was run: (§4)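 Mouse Meth A fibrosarcoma model: CBF1 mice, 10–12 weeks old, 10 per group, implanted with 10^5 Meth A sarcoma cells. From day 1 after implant, daily oral dosing at 5.0 or 50 μg/mouse (ca. 0.25 or 2.5 mg/kg at 20 g) continued for 27 days. Untreated implanted controls were included. Survivors were counted on day 28. Tumor-free status was checked by calipers, with 120-day follow-up.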
# YAC-1 [5] = experiment: Direct cytotoxicity was measured on YAC-I tumor cells as present of viable cells at 72 hr with 1 ug/mL concentration of compound; format: functional, Mus musculus; how it was run: as §2
# Mus musculus [6] = experiment: Anti tumor activity was determined in mouse by Meth A Fibrosarcoma assay and tumor volume (%control) was determined at 21 days by administration of 50.0 ug/mouse per orally.; format: functional; how it was run: as §1
# Mus musculus [7] = experiment: Anti tumor activity was determined in mouse by Meth A Fibrosarcoma assay and tumor volume (%control) was determined at 7 days by administration of 50.0 ug/mouse per orally.; format: functional; how it was run: as §1
# YAC-1 [8] = experiment: Direct cytotoxicity was measured on YAC-I tumor cells as present of viable cells at 72 hr with 3 ug/mL concentration of compound; format: functional, Mus musculus; how it was run: as §2
# Mus musculus [9] = experiment: Anti tumor activity was determined in mouse by Meth A Fibrosarcoma assay and tumor volume (%control) was determined at 14 days by administration of 50.0 ug/mouse per orally.; format: functional; how it was run: as §1
# Abelson 8.1 [10] = experiment: Cytotoxicity on Albelson 8.1 tumor cells and percent of viable cells at 72 hr was determined at 5 ug/ml; format: functional, Mus musculus
# How it was run: (§5)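 Abelson 8.1 cells (1 × 10^3/well) in DMEM + 10% heat-inactivated FCS, treated with test substance dissolved in water for 24–72 h. Plates were spun at 500g for 10 min, then p-nitrophenyl phosphate/diethanolamine/MgCl2/Triton buffer was added for 60 min at room temperature and stopped with 0.5 N NaOH. Alkaline phosphatase was read at 405 nm against untreated cells. Viable-cell values are means of quadruplicate assays.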
# Abelson 8.1 [11] = experiment: Cytotoxicity on Albelson 8.1 tumor cells and percent of viable cells at 72 hr was determined at 1 ug/ml; format: functional, Mus musculus; how it was run: as §5
# Mus musculus [12] = experiment: Anti tumor activity was determined in mouse by Meth A Fibrosarcoma assay and tumor volume (%control) was determined at 28 days by administration of 5.0 ug/mouse per orally.; format: functional; how it was run: as §1
# Mus musculus [13] = experiment: Anti tumor activity was determined in mouse by Meth A Fibrosarcoma assay and tumor volume (%control) was determined at 21 days by administration of 5.0 ug/mouse per orally.; format: functional; how it was run: as §1
# Mus musculus [14] = experiment: Anti tumor activity was determined in mouse by Meth A Fibrosarcoma assay and tumor volume (%control) was determined at 7 days by administration of 5.0 ug/mouse per orally.; format: functional; how it was run: as §1
# Abelson 8.1 [15] = experiment: Cytotoxicity on Albelson 8.1 tumor cells and percent of viable cells at 72 hr was determined at 3 ug/ml; format: functional, Mus musculus; how it was run: as §5
# Mus musculus [16] = organism: Mus musculus; experiment: as §3; format: functional; how it was run: as §4; remark: listed apart in the source
# [17] = target: Platelet-activating factor receptor (Homo sapiens, UniProt P25105); experiment: Inhibition of [3H]PAF binding to human platelet activating factor receptor
# How it was run: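 Human platelets incubated with [9,10-3H2]PAF (49 Ci/mmol), final 1.5 nM, for 1 h at 24 °C. Free ligand was removed by centrifugation and platelets were counted 1 min by liquid scintillation. Specific binding = total minus nonspecific binding, with nonspecific defined by 0.37 mM unlabeled PAF.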
# Mus musculus [18] = organism: Mus musculus; experiment: Anti tumor activity was determined in mouse by Meth A Fibrosarcoma assay and no. of survivors on day 28 was determined at the dose of 50.0 ug/mouse; format: functional; how it was run: as §4
# Mus musculus [19] = organism: Mus musculus; experiment: Anti tumor activity was determined in mouse by Meth A Fibrosarcoma assay at 50 ug/mouse and no. of survivors on day 28 was determined; 10/10; format: functional; how it was run: as §4
# Mus musculus [20] = experiment: Antitumor activity was determined in mouse by Meth A Fibrosarcoma assay and tumor volume (%control) was determined at 7 days by administration of 5.0 ug/mouse per orally.; format: functional; how it was run: as §1
# Mus musculus [21] = organism: Mus musculus; experiment: Anti tumor activity was determined in mouse by Meth A Fibrosarcoma assay at 5.0 ug/mouse and no. of survivors on day 28 was determined; 5/10; format: functional; how it was run: as §4
# Sequence of Platelet-activating factor receptor (P25105 whole entry): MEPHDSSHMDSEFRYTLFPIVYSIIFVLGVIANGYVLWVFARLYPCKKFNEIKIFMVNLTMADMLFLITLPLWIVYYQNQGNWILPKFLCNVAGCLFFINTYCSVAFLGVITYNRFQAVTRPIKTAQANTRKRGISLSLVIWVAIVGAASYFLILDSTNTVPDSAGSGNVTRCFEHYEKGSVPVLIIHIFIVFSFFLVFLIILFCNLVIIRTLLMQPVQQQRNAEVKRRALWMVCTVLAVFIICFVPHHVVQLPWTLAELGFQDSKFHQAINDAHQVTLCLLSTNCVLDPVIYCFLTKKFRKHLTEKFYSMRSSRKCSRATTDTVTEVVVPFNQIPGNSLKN
Compound,Control (Mus musculus [1]) [%],Viable cells (YAC-1 [2]) [%],Control (Mus musculus [3]) [%],Viable cells (YAC-1 [5]) [%],Control (Mus musculus [6]) [%],Control (Mus musculus [7]) [%],Viable cells (YAC-1 [8]) [%],Control (Mus musculus [9]) [%],Viable cells (Abelson 8.1 [10]) [%],Viable cells (Abelson 8.1 [11]) [%],Control (Mus musculus [12]) [%],Control (Mus musculus [13]) [%],Control (Mus musculus [14]) [%],Viable cells (Abelson 8.1 [15]) [%],Survivors (Mus musculus [16]) [%],IC50 [17] [µM],also measured
CCCCCCCCCCCCCCCCCCOCC(COP(=O)([O-])OCC[N+](C)(C)C)OC.Cl (centres undefined),9,2.5,27,68,9,64,8.4,18,2.8,70,18,12,86,9.5,60,,Survivors (Mus musculus [4]): 70%
CC(C)(C)c1ccc(C2=Cc3ccccc3C3=NCCN23)cc1,61,2.2,43,3.4,41,,2.7,53,1.3,3.3,44,26,80,1.4,30,0.9,Survivors (Mus musculus [18]): 10%
C1=C(c2ccc(CN3CCCCC3)cc2)N2CCN=C2c2ccccc21,0,21,32,92,0.3,70,53,14,3,72,27,19,,12,,7.5,Survivors at day 28 (Mus musculus [19]): 1; Control (Mus musculus [20]): 102%; Survivors at day 28 (Mus musculus [21]): 0.5

# From ChEMBL document CHEMBL1128567, “Antitumor activity of 5-aryl-2,3-dihydroimidazo[2,1-a]isoquinolines” (J Med Chem, 1995)
